Source: PubChem (several laboratories)
PfGluPho inh = PfG6PD (Plasmodium falciparum) enzyme inhibition; AID 504690; PfGluPho enzyme, NADPH resazurin-diaphorase fluorescence; inhibition, % at 20 µM; 350,000 compounds, 0.78% hits;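 active = inhibition reaching at least a set limit at 20 µM in the primary screen, cut at about 59% in these data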
HKDC1 inh = inhibitors of human hexokinase HKDC1. AID 493160. inhibition, % at 20 µM. 340,000 compounds, 0.16% hits. recombinant HKDC1, G6PDH/diaphorase resazurin coupled fluorescence;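 active = inhibition above about 35% when tested at 20 µM, limit read from the data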
Target sequence (Q2TB90 whole entry, looked up): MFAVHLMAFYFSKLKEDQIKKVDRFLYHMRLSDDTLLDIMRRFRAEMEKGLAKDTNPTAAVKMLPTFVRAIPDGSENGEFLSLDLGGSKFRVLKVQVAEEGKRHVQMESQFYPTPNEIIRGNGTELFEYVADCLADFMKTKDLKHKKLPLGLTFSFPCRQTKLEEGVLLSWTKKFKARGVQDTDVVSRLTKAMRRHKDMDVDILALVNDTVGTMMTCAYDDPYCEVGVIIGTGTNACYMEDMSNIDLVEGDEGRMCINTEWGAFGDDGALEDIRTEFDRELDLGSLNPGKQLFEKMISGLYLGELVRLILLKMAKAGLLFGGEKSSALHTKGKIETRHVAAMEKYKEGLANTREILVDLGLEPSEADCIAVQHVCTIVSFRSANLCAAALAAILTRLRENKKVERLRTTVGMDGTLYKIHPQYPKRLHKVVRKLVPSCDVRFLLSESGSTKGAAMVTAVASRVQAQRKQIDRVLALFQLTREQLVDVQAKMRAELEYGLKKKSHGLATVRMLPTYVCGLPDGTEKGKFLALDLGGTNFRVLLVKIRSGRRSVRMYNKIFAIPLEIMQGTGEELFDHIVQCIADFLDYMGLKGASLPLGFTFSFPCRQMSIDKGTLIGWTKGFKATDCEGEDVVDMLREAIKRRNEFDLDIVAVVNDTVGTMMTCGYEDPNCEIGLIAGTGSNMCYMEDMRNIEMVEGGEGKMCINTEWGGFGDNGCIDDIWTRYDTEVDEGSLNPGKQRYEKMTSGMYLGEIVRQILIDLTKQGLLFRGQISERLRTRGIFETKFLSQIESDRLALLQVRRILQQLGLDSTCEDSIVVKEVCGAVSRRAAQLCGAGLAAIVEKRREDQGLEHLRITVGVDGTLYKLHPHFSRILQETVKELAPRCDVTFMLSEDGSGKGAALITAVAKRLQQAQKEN
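Assay system: in-house recombinant HK5 (HKDC1) enzyme. Input: HKDC1 at 5 µg/mL. Medium: Tris pH 8.0 buffer with MgCl2, Tween-20, BSA, BME. Dosing: single 20 µM dose. Schedule: 90 min reaction incubation at room temperature, dark. Signal: resazurin-to-resorufin fluorescence via G6PDH and diaphorase coupling, 525/613 nm. Controls: DMSO-enzyme wells negative, buffer-substituted wells positive.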
Neddylation inh = inhibitors of human cullin neddylation; TR-FRET cullin neddylation, biochemical; 360,000 compounds, 0.58% hits; inhibition, % at 25 µM; in the data active = inhibition above about 36%
M18AAP inhibitor = PfM18AAP enzyme inhibition | 290,000 compounds, 1.2% hits | inhibition, % at 7.35 µM | AID 1822 | recombinant PfM18AAP, H-Glu-NHMec fluorogenic cleavage;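 active = inhibition above the campaign mean inhibition over all tested compounds plus 3 SD, cut at about 28% in these data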
HKDC1 act conf = confirmation of human HKDC1 activators. inhibition, % at 20 µM. recombinant HKDC1, G6PDH/diaphorase resazurin fluorescence; active compounds read low. shares compounds with HKDC1 inh. 740 compounds, 14% hits. AID 504708;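 active = inhibition at or below a set negative limit, negative inhibition meaning the enzyme was activated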
Hits are given with their value; 0 = inactive; - = no result shown. Compounds with a hit are over-represented: about 2.2% of the library has one in this group of screens.

SMILES	PfGluPho inh	HKDC1 inh	Neddylation inh	M18AAP inhibitor	HKDC1 act conf
CC(OC(=O)C1CC1)C(=O)Nc1cccc(S(=O)(=O)N2CCOCC2)c1 (stereo unspecified)	0	0	0	-	-
Cc1ccc(-n2c3nc(=O)[nH]c(=O)c-3cc3cc([N+](=O)[O-])ccc32)cc1	0	49.4	0	0	0
CN1CCOc2cc(S(=O)(=O)NCc3ccc(S(N)(=O)=O)cc3)ccc21	0	0	0	0	-
COc1cc(/C=C(\C#N)c2nc3ccc(C)cc3[nH]2)cc([N+](=O)[O-])c1O	0	41	0	0	0
CC1C/C(=C\c2cccnc2)C(=O)/C(=C/c2cccnc2)C1 (stereo unspecified)	0	40	0	0	0
COc1ccc(NC(=O)c2ccc(Br)c(S(=O)(=O)N3CCOCC3)c2)cc1	0	0	0	0	-
COc1ccc(Cl)cc1CC=NNC(=O)c1ccncc1	0	0	0	-	-
C=CCN(CC=C)Cc1c(O)ccc2c1oc(=O)c1ccccc12	0	0	0	0	0
O=[N+]([O-])c1cc(Cl)cc(/C=N\Nc2ccccn2)c1O	0	0	0	0	-
CC1=NNC(=O)/C1=C\c1cn(-c2ccccc2)nc1-c1ccc(Cl)cc1	0	37	0	0	0
CCN(CC)C(=O)C1=C(C)N(CCCOC)C(=O)C(CC(=O)NC(c2ccccc2)c2ccccc2)C1 (stereo unspecified)	0	-	0	-	-
O=C(COC(=O)CCCOc1ccccc1)NC1CCS(=O)(=O)C1 (stereo unspecified)	0	0	0	-	-
CCN(CC)S(=O)(=O)c1ccc(N/N=C/c2ccc(O)cc2)nc1	0	0	0	0	-
Cc1ccc(NC(=O)CN2C(=O)S/C(=C\c3cccn3-c3cccc(C(=O)O)c3)C2=O)c(C)c1	0	0	0	0	0
CC(=O)NC1C(=O)N(CCN2CCOCC2)c2ccc(F)cc21 (stereo unspecified)	0	79.3	0	0	0
Cc1cccc(CN2C(=O)c3ccccc3Sc3ccc(C(=O)O)cc32)c1	0	0	0	0	-
O=C1CSC(=S)N1N=Cc1ccccc1O	0	0	0	-	0
Cc1cc2cc(CN(Cc3cccs3)S(=O)(=O)c3ccc4c(c3)OCCO4)c(=O)[nH]c2cc1C	0	0	0	0	0
CC(=O)NC1C(=O)N(CCN2CCOCC2)c2ccc(C)cc21 (stereo unspecified)	0	85.7	0	48.4	0
CCN(c1cccc(C)c1)S(=O)(=O)c1ccc2c3c(cccc13)C(=O)N2	0	0	0	0	-
COc1ccc(C2=CC3=C(Br)C(=O)C(C)(OC(=O)C4CCCC4)C(=O)C3=CO2)cc1 (stereo unspecified)	0	52.8	0	-	0
O=C(COc1ccccc1)OCC(=O)c1ccc(S(=O)(=O)N2CCCCC2)cc1	0	0	0	-	-
Cc1ccc(-c2nnc(-c3cccnc3)o2)cc1	0	0	0	0	-
CCOc1cc(C2C(C(=O)c3ccccc3)=C(C(=O)OC)Nc3nnnn32)ccc1O (stereo unspecified)	0	0	0	0	-
CC(C)Cc1cc(CNC(=O)C2CCC(=O)N(Cc3cccc(C(F)(F)F)c3)C2)on1 (stereo unspecified)	0	0	0	0	-
SMILES	PfGluPho inh	HKDC1 inh	Neddylation inh	M18AAP inhibitor	HKDC1 act conf
COc1ccccc1-c1nc(C#N)c(NCCCn2ccnc2)o1	0	0	-	0	-
N#Cc1c(SCC(=O)Nc2nc3ccc(Br)cc3s2)sc2c(O)cc(=O)[nH]c12	0	0	0	0	0
CCOC(=O)C1CCN(S(=O)(=O)c2cn(C)c(C)n2)CC1	0	0	0	0	-
O=C(C[C@@H]1C/C=C\C[C@H](Cc2ccc(F)cc2)C(=O)OC[C@@H]2CCCN2C1=O)N[C@H](CO)Cc1ccccc1	0	0	0	-	-
COCCN1Cc2cccc(C(=O)NCc3ccccn3)c2C1=O	0	0	0	0	-
CCOc1ccc(/C=C/C(=O)Nc2ccc(C(N)=O)cc2)cc1OC	0	0	-	0	-
O=C(N/N=C1/C(=O)c2cccc3cccc1c23)c1ccc(Cl)cc1	0	43.5	0	0	0
CCOC(=O)/C(C#N)=C/c1c(Oc2cccc(C)c2)nc2c(C)cccn2c1=O	0	0	-	0	-
Cc1cccc(NC2SC(=O)N(CC(=O)O)C2=O)c1 (stereo unspecified)	0	0	0	0	-
O=C(C1=C(O)C(=O)N(c2nc3ccc(Cl)cc3s2)C1c1ccco1)c1ccco1 (stereo unspecified)	0	36.3	0	-	0
COc1ccc(-c2[nH]c(-c3ccc(SC)cc3)nc2SCC(=O)Nc2nccs2)cc1	0	0	0	0	-36
COc1ccc(C2=CC3=C(Br)C(=O)C(C)(OC(=O)c4ccc(Cl)nc4)C(=O)C3=CO2)cc1 (stereo unspecified)	0	0	-	-	-
Cc1cccc(N=C2NN=C(c3c(C)[nH]c4ccccc34)CS2)c1	0	0	0	0	0
Cc1ccc(-c2nn(-c3ccccc3)cc2C2CC(c3cccs3)=NN2C(=O)CCCC(=O)O)cc1 (stereo unspecified)	0	0	-	0	-
CCOC(=O)c1ccc(N=C2C(=S)N(c3ccc(C(=O)OCC)cc3)C(=N)N2/N=C/c2ccccc2)cc1	0	0	0	0	0
C[C@]12c3[nH]c4ccc(Cl)cc4c3CCN1C(=O)[C@@H](CC(=O)NCc1cccc(C(F)(F)F)c1)C[C@@H]2C(=O)N1CCOCC1	0	0	0	-	0
C/C(=N\Nc1nc(N)cc(Cl)n1)c1cccc(N)c1	0	0	0	0	-
Cc1ccc(C(=O)/C=C/c2cc(Br)cc(Br)c2O)o1	0	36	0	0	0
CCC(C)n1c(C)cc(=O)n1C(C)CC (stereo unspecified)	0	0	0	-	-
O=C(N/N=C/c1ccccc1OC(=O)c1ccc2c(c1)OCO2)c1ccccc1	0	0	0	0	0
O=C1C=C(N2CCCCC2)c2ccccc2C1=O	0	81	0	-	0
O=C(O)c1cccc(-c2ccc(/C=c3/sc4nc5ccccc5n4c3=O)o2)c1	0	48	0	0	0
Cc1onc(-c2ccccc2)c1C(=O)NC(=S)NNC(=O)c1ccncc1	0	0	0	0	-
CCc1ccc(C2=NNC(=Nc3cccc(S(=O)(=O)N(C)C)c3)SC2)cc1	0	0	0	0	-141
COc1ccc2[nH]c(=O)cc(C(=O)O)c2c1	0	0	-	0	-
SMILES	PfGluPho inh	HKDC1 inh	Neddylation inh	M18AAP inhibitor	HKDC1 act conf
CCOc1ccccc1Nc1nnc(SCc2nnc(-c3cc(OC)c(OC)c(OC)c3)o2)s1	0	48.2	0	0	0
Cc1cc(C)n(CCC(=O)N/N=C/c2ccc(O)cc2O)n1	0	0	0	0	0
O=C(CNC(=O)c1ccc2c(c1)OCCO2)N/N=C/c1ccc(O)cc1O	0	0	0	0	0
CCN(CC)S(=O)(=O)c1ccc(N/N=C(\C)c2ccc(OC)cc2O)nc1	0	0	0	0	0
O/C=c1\ccc2cccc3nc(C(F)(F)F)nc1c23	0	40.4	0	0	0
Cc1ccc(C2=NNC(=Nc3ccc(F)cc3)SC2)cc1	0	0	0	0	-80
